Tests used:
Format in all cases: functional
DU-145 = assay: Antiproliferative activity against human DU145 cells assessed as reduction in cell growth incubated for 96 hrs by propidium iodide based 2D monolayer assay
Method in brief: (§1)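 After 24 h recovery, compound in medium or medium alone (control wells) was added at 10 half-log concentrations from 0.0032 to 100 µM, in triplicate, with at most 0.3% DMSO. After 96 h, wells were PBS-washed, stained with 7 µg/ml PI and 0.1% Triton X-100, and fluorescence read at 530/620 nm. IC50 came from a 4-parameter fit, geometric mean.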

CWR22R = assay: Antiproliferative activity against human 22Rv1 cells assessed as reduction in cell growth incubated for 96 hrs by propidium iodide based 2D monolayer assay; method in brief: as §1
LNCaP [1] = assay: Antiproliferative activity against human LNCAP cells assessed as reduction in cell growth incubated for 96 hrs by propidium iodide based 2D monolayer assay; method in brief: as §1
VCaP [2] = assay: Antiproliferative activity against human VCaP cells assessed as reduction in cell growth incubated for 96 hrs by propidium iodide based 2D monolayer assay
Method in brief: (§2)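 VCaP cells in RPMI 1640 with 10% FCS at 37 °C, 5% CO2, seeded 4,000–20,000 cells/well and left 24 h before dosing. Compounds from DMSO stocks were diluted in half-log steps in medium, 10 concentrations 0.0032–100 μM, triplicate wells, max 0.3% DMSO. After 96 h, cells were washed, stained with 7 μg/ml propidium iodide plus 0.1% Triton X-100 for 1–2 h at room temperature, and fluorescence read at ex 530/em 620 nm.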

VCaP [3] = assay: Antiproliferative activity against human VCaP cells assessed as T/C value at 3.2 x 10^-3 uM incubated for 96 hrs by propidium iodide based 2D monolayer assay; method in brief: as §2
VCaP [4] = assay: Antiproliferative activity against human VCaP cells assessed as T/C value at 1 x 10^-2 uM incubated for 96 hrs by propidium iodide based 2D monolayer assay
Method in brief: as §1, with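 “Cells were kept in RPMI 1640 with 25 mM HEPES, 10% FCS and gentamicin at 37 °C under 5% CO2, and plated at 4,000-20,000 cells/well. After 24” for “After 24”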

VCaP [5] = assay: Antiproliferative activity against human VCaP cells assessed as T/C value at 3.2 x 10^-2 uM incubated for 96 hrs by propidium iodide based 2D monolayer assay; method in brief: as §2
VCaP [6] = assay: Antiproliferative activity against human VCaP cells assessed as T/C value at 1 x 10^-1 uM incubated for 96 hrs by propidium iodide based 2D monolayer assay
Method in brief: as §1, with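 “Cells were kept in RPMI 1640 with 25 mM HEPES, 10% FCS and gentamicin at 37 °C under 5% CO2, and plated at 4,000-20,000 cells/well. After 24” for “After 24”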

VCaP [7] = assay: Antiproliferative activity against human VCaP cells assessed as T/C value at 3.2 x 10^-1 uM incubated for 96 hrs by propidium iodide based 2D monolayer assay; method in brief: as §2
VCaP [8] = assay: Antiproliferative activity against human VCaP cells assessed as T/C value at 1 uM incubated for 96 hrs by propidium iodide based 2D monolayer assay
Method in brief: as §1, with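 “Cells were kept in RPMI 1640 with 25 mM HEPES, 10% FCS and gentamicin at 37 °C under 5% CO2, and plated at 4,000-20,000 cells/well. After 24” for “After 24”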

VCaP [9] = assay: Antiproliferative activity against human VCaP cells assessed as T/C value at 3.2 uM incubated for 96 hrs by propidium iodide based 2D monolayer assay
Method in brief: as §1, with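 “Cells were kept in RPMI 1640 with 25 mM HEPES, 10% FCS and gentamicin at 37 °C under 5% CO2, and plated at 4,000-20,000 cells/well. After 24” for “After 24”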

VCaP [10] = assay: Antiproliferative activity against human VCaP cells assessed as T/C value at 1 x 10^1 uM incubated for 96 hrs by propidium iodide based 2D monolayer assay
Method in brief: as §1, with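 “Cells were kept in RPMI 1640 with 25 mM HEPES, 10% FCS and gentamicin at 37 °C under 5% CO2, and plated at 4,000-20,000 cells/well. After 24” for “After 24”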

VCaP [11] = assay: Antiproliferative activity against human VCaP cells assessed as T/C value at 3.2 x 10^1 uM incubated for 96 hrs by propidium iodide based 2D monolayer assay; method in brief: as §2
VCaP [12] = assay: Antiproliferative activity against human VCaP cells assessed as T/C value at 1 x 10^2 uM incubated for 96 hrs by propidium iodide based 2D monolayer assay
Method in brief: as §1, with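 “Cells were kept in RPMI 1640 with 25 mM HEPES, 10% FCS and gentamicin at 37 °C under 5% CO2, and plated at 4,000-20,000 cells/well. After 24” for “After 24”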

LNCaP [13] = assay: Antiproliferative activity against human LNCAP cells assessed as T/C value at 3.2 x 10^-3 uM incubated for 96 hrs by propidium iodide based 2D monolayer assay
Method in brief: as §1, with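 “Cells were kept in RPMI 1640 with 25 mM HEPES, 10% FCS and gentamicin at 37 °C under 5% CO2, and plated at 4,000-20,000 cells/well. After 24” for “After 24”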

CNC(=O)c1ccc(N2C(=S)N(c3ccc(C#N)c(C(F)(F)F)c3)C(=O)C2(C)C)cc1F [ENZALUTAMIDE]
Activity (DU-145): Dose-dependent effect | IC50 (DU-145; DU-145, 96 h): 32.3 µM | IC70 (DU-145; DU-145, 96 h): 71.1 µM | Activity (CWR22R): Dose-dependent effect | IC70 (CWR22R; 22Rv1, 96 h): 36.5 µM | Activity (LNCaP [1]): Dose-dependent effect | IC70 (LNCaP [1]): 31.7 µM | Activity (VCaP [2]): Dose-dependent effect | IC50 (VCaP [2]): 53 µM | IC70 (VCaP [2]): > 100 µM | T/C (VCaP [3]): 106% | T/C (VCaP [4]): 106% | T/C (VCaP [5]): 104% | T/C (VCaP [6]): 101% | T/C (VCaP [7]): 88% | T/C (VCaP [8]): 85% | T/C (VCaP [9]): 85% | T/C (VCaP [10]): 85% | T/C (VCaP [11]): 85% | T/C (VCaP [12]): 44% | T/C (LNCaP [13]): 101%
